{"data": "Published values from different studies", "observed": "enzyme activity", "action": "inhibitor", "FGFR1": "Fibroblast growth factor receptor 1 (FGFR1, Homo sapiens, UniProt P11362)", "note": "Each line is one published result; the experiments were not run side by side."}
{"SMILES": "Cc1cnc(NC2CCOCC2)nc1-n1cnc(C(=O)NC(CN)c2cc(F)cc(Cl)c2)c1 (stereo not drawn)", "target": "FGFR1", "test": "radiometric", "setting": "1 µM", "remaining activity [%]": 118}
{"SMILES": "CCN(CC)CCNC(=O)c1c(C)[nH]c(/C=C2\\C(=O)Nc3ccc(F)cc32)c1C", "target": "FGFR1", "setting": "0.1 µM", "remaining activity [%]": 79}
{"SMILES": "Nc1nc(Nc2ccccc2)sc1C(=O)c1c(F)cccc1F", "target": "FGFR1", "setting": "10 µM", "remaining activity [%]": 64}
{"SMILES": "Oc1cccc(-c2nc(N3CCOCC3)c3oc4ncccc4c3n2)c1", "target": "FGFR1", "setting": "10 µM", "remaining activity [%]": 118}
{"SMILES": "Nc1nc(NC2CCCCC2)sc1C(=O)c1ccccc1", "target": "FGFR1", "setting": "10 µM", "remaining activity [%]": 97}
{"SMILES": "CC(C)(C)c1nc(-c2cccc(NS(=O)(=O)c3c(F)cccc3F)c2F)c(-c2ccnc(N)n2)s1", "target": "FGFR1", "test": "radiometric", "setting": "1 µM", "remaining activity [%]": 89}
{"SMILES": "Cc1sc(C(=O)NC2COC2)cc1-n1cc(NC(=O)Nc2c(F)cccc2Cl)cn1", "target": "FGFR1", "setting": "10 µM", "remaining activity [%]": 114}
{"SMILES": "COc1cc(Nc2cnc(C#N)c(O[C@H](C)CN(C)C)n2)ncc1-c1cnn(C)c1", "target": "FGFR1", "test": "radiometric", "setting": "10 µM", "remaining activity [%]": 39}
{"SMILES": "Cc1[nH]c(/C=C2\\C(=O)Nc3ccc(F)cc32)c(C)c1C(=O)N[C@H]1CCN(C(=O)N(C)C)C1", "target": "FGFR1", "setting": "0.1 µM", "remaining activity [%]": 122}
{"SMILES": "CCCOc1ccc(OC)c(F)c1C(=O)c1ccc(C(=O)N[C@@H]2CNC[C@H]2NC(=O)c2ccc3[nH]ncc3c2)cc1", "target": "Fibroblast growth factor receptor 1 (FGFR1, Homo sapiens, UniProt P11362, V561M)", "setting": "10 µM", "remaining activity [%]": 23}
{"SMILES": "COc1cc(Cl)c(C(=O)N[C@@H](CN[C@H]2CC[C@@H](N)CC2)Cc2ccc(C#N)cc2)cc1-c1ccc(CN[C@H](C)c2ccc(C)cc2)o1", "target": "FGFR1", "setting": "1 µM", "remaining activity [%]": 94}
{"SMILES": "CCN(CC)c1ccc(C2=NNC(=O)CC2C)cc1[N+](=O)[O-] (stereo not drawn)", "target": "FGFR1", "setting": "10 µM", "remaining activity [%]": 90}
